Assay results reported in PubChem BioAssay AID504338 (NMMLSC, 2011).
Active and inactive are the calls of the source.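 Rule for the calls: active = GFP response vs DMSO above 150% with enough events counted; inconclusive = fewer than 70 events counted for a yeast strain; inactive = the rest.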

Assay: yeast TOR reporter LAP4-GFP retest – cell-based, third cherry pick, flow cytometry, confirmation (AID 504338);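 note: ratio to plate DMSO wells so 100% equals DMSO level rather than 0%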
Conditions: S. cerevisiae LAP4-GFP strain, 3 h, at 10 µM, active compounds read high
In short: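 System: Saccharomyces cerevisiae strain expressing LAP4-GFP fusion protein. Quantity: cells at 0.2 OD600. Medium: synthetic complete medium. Read-out basis: median GFP fluorescence as percent of plate DMSO-well average. Signal: high-throughput flow cytometry of GFP, single-cell scatter gate. Schedule: 3 h treatment, 30 °C. Dosing: single compound dose, 10 µM final.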
With `CCN(CC)C(=O)Oc1ccnc2cc(Cl)ccc12` the GFP response vs DMSO was 101% (inactive). For `COc1cc(=O)n(C)c2c(O)cccc12`, the GFP response vs DMSO was 101% (inactive). For `CCCOCc1ccc(O)c2ncccc12`, the GFP response vs DMSO was 104% (inactive). For `COCCNc1nc(N)c([N+](=O)[O-])c(Nc2ccc(F)cc2)n1`, the GFP response vs DMSO was 106% (inactive). For `COc1ccc(OC)c(N/C(C)=C/C(=O)c2ccccc2)c1`, the GFP response vs DMSO was 103% (inactive). For `O=C(/C=C/Nc1cccc(O)c1)c1ccccc1`, the GFP response vs DMSO was 111% (inactive). For `C[n+]1cccc2cccc([O-])c21`, the GFP response vs DMSO was 107% (inactive). For `Cc1cccc(N/C=C/C(=O)c2ccc(Cl)cc2)c1`, the GFP response vs DMSO was 110% (inactive). In the case of `Nc1[nH]c(=O)nc(Nc2ccccc2)c1N=O`, the GFP response vs DMSO is reported as 104% (inactive). For `COc1ccccc1Nc1nc(NCC(C)C)nc(N)c1[N+](=O)[O-]`, the GFP response vs DMSO was 104% (inactive). For `CC1=CN2C(=N)/C(=C/c3ccc([N+](=O)[O-])o3)C(=O)N=C2S1`, the GFP response vs DMSO was 3330% (active). For `COc1cc(OC)cc(C(=O)Nc2ccc(-c3nc4ccccc4o3)cc2)c1`, the GFP response vs DMSO was 106% (inactive). With `O=C(Nc1ccccc1)O/N=C1\CCCCC1c1ccc([N+](=O)[O-])cc1[N+](=O)[O-]` (centres undefined) the GFP response vs DMSO was 106% (inactive). In the case of `COc1ccc(NC(=O)O/N=C2/CCCc3ccc(OC)cc32)cc1`, the GFP response vs DMSO is reported as 107% (inactive). For `COc1ccc(OC)c(Nc2nc(NCCC(C)C)nc(N)c2[N+](=O)[O-])c1`, the GFP response vs DMSO was 103% (inactive). With `CC(=O)Nn1cnc2c(c1=O)C1(CCCC1)Cc1ccccc1-2` the GFP response vs DMSO was 103% (inactive). In the case of `Cc1ccc(Nc2cc(=O)[nH]c(=O)[nH]2)cc1C`, the GFP response vs DMSO is reported as 104% (inactive). For `Cc1ccc2nc(-c3ccc(NC(=O)c4cccnc4)cc3)oc2c1`, the GFP response vs DMSO was 103% (inactive). With `CC(=O)Nc1ccc(-c2nc3ccccc3o2)cc1` the GFP response vs DMSO was 108% (inactive). In the case of `COC(=O)COc1c(Cl)cc(Cl)c2ccc(C)nc12`, the GFP response vs DMSO is reported as 107% (inactive). For `COc1ccc(OC)c2c(=O)cc(C(=O)O)[nH]c12`, the GFP response vs DMSO was 104% (inactive). With `O=C(Nc1ccc(-c2nc3ccccc3o2)cc1)c1cccnc1` the GFP response vs DMSO was 117% (inactive). In the case of `Cn1c(=O)c2c(n3cnnc13)-c1ccccc1CC21CCCC1`, the GFP response vs DMSO is reported as 101% (inactive). With `CNc1nc(N)c([N+](=O)[O-])c(Nc2ccccc2OC)n1` the GFP response vs DMSO was 111% (inactive). With `C/C(=N\NC(=O)c1ccccc1)c1ccccc1F` the GFP response vs DMSO was 106% (inactive). In the case of `C/C(=C\C(=O)c1ccc(C)cc1)Nc1cccc(O)c1`, the GFP response vs DMSO is reported as 106% (inactive). In the case of `CCN(CC)C(=O)Oc1cc(=O)n(C)c2ccccc12`, the GFP response vs DMSO is reported as 101% (inactive). For `Cc1ccc2c(Cl)cc(Cl)c(OCC(=O)O)c2n1`, the GFP response vs DMSO was 100% (inactive). With `C/C(=C\C(=O)c1ccccc1)Nc1cccc(O)c1` the GFP response vs DMSO was 107% (inactive). In the case of `COc1cccc2c(=O)c(C(=O)O)c[nH]c12`, the GFP response vs DMSO is reported as 110% (inactive). With `Brc1ccc2ncnc(NCc3ccccc3)c2c1` the GFP response vs DMSO was 107% (inactive). For `CS(=O)(=O)c1nc(-c2ccc(F)cc2)cc(C(F)(F)F)n1`, the GFP response vs DMSO was 144% (inactive). For `CNc1nc(N)c([N+](=O)[O-])c(Nc2cccc(Cl)c2)n1`, the GFP response vs DMSO was 131% (inactive). With `Cc1ccc(C)c(Nc2ncnc(N)c2[N+](=O)[O-])c1` the GFP response vs DMSO was 107% (inactive). For `Cc1ccc(Nc2nc(N)[nH]c(=O)c2N=O)cc1`, the GFP response vs DMSO was 104% (inactive). For `CC(=O)C(CC(=O)N1CCCC1)C(=O)Nc1ccc(Cl)cc1` (centres undefined), the GFP response vs DMSO was 108% (inactive). In the case of `Oc1ccc(F)c2cccnc12`, the GFP response vs DMSO is reported as 106% (inactive). In the case of `N#Cc1c(N)nc(N)nc1Nc1ccc(Br)cc1`, the GFP response vs DMSO is reported as 104% (inactive). In the case of `CNc1cccc2c1C(=O)c1ccccc1C2=O`, the GFP response vs DMSO is reported as 107% (inactive).
